# Published values pooled from the literature.
# Target: G protein-coupled receptor kinase 4 (GRK4, Homo sapiens, UniProt P32298)
SMILES,effect on,mode,method,concentration,endpoint,value
Cc1sc(C(=O)NC2COC2)cc1-n1cc(NC(=O)Nc2c(F)cccc2Cl)cn1,enzyme activity,inhibitor,,10 µM,remaining activity,113%
Cc1noc([C@H]2C[C@@H](c3ccc(C(F)(F)F)cc3)CN(C(=O)N3CCS(=O)(=O)C3)C2)n1,cell-free assay,,competition with immobilised ligand,1 µM,remaining binding,99%
O=C(Nc1cnn(-c2csc(C(=O)NC3COC3)c2)c1)Nc1ccccc1Cl,enzyme activity,inhibitor,,5 µM,remaining activity,97%
O=C(N[C@H]1CCCCC/C=C\C2C[C@@]2(C(=O)O)NC(=O)[C@@H]2C[C@@H](Oc3ccncc3)CN2C1=O)OC1CCCC1 (stereo partly shown),binding,,competition with immobilised ligand,1 µM,remaining binding,80%
CC(C)(C)c1nc2c(s1)c1nc(N)ncc1c1ccc(NS(=O)(=O)c3c(F)cccc3F)c(F)c12,enzyme activity,inhibitor,radiometric,1 µM,remaining activity,70%
COc1cc2c(N3CCN(C(=O)Nc4ccc(OC(C)C)cc4)CC3)ncnc2cc1OCCCN1CCCCC1,cell-free assay,,,0.5 µM,remaining signal,106%
COc1cc2ncnc(Nc3ccc(Oc4ccccc4)cc3C)c2cc1OC,enzyme activity,inhibitor,,1 µM,inhibition,-2%
c1ccc(N2CCN(Cc3nc4ccccc4[nH]3)CC2)nc1,binding,,competition with immobilised ligand,1 µM,remaining binding,100%
N#CCCc1ccc2c(c1)-c1[nH]c3ccc([N+](=O)[O-])cc3c1CC(=O)N2,cell-free assay,,,0.5 µM,remaining signal,101%
CN(C)C1CCN(CC#Cc2nn(C3CCCC3)c3nc(NCc4ccccc4)ncc23)C1 (stereo not shown),enzyme activity,inhibitor,FRET,1 µM,inhibition,11%
CCCS(=O)(=O)Nc1ccc(F)c(C(=O)c2c[nH]c3ncc(-c4ccc(Cl)cc4)cc23)c1F,enzyme activity,inhibitor,,1 µM,inhibition,< 10%
CN(C)CC#Cc1ccc(OCCCc2sc(N3CCc4cccc(C(=O)Nc5nc6ccccc6s5)c4C3)nc2C(=O)O)c(F)c1,cell-free assay,,competition with immobilised ligand,1 µM,remaining binding,100%
CS(=O)(=O)CCNCc1ccc(-c2ccc3ncnc(Nc4ccc(OCc5cccc(F)c5)c(Cl)c4)c3c2)o1,cell-free assay,,,0.5 µM,remaining signal,90.3%
